One series has as its target Protein smoothened (Mus musculus, UniProt P56726). Nature of the series: Inhibition of smo-mediated hedgehog signaling pathway in mouse ASZ001 cells assessed as decrease in Gli1 mRNA expression after 48 hrs by qPCR method. Type of series: cell-based. The essentials: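 Gli1 mRNA measured by qPCR after 48 h incubation with compound, normalized to actin as internal control. Concentrations judged cytotoxic (by visual assessment and/or a significant drop in actin expression) were excluded from analysis. IC50 given as mean ± SEM of at least two separate experiments, each in triplicate.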
(In general: Real-time PCR tracks product formation cycle by cycle.)

A short description of series [1]: Half life in human liver microsomes at 1 uM by UPLC-MS/MS analysis. Format: ADME, Microsome.
In the next series the target is Cytochrome P450 3A4 (Homo sapiens, UniProt P08684). The experiment in a line: Inhibition of CYP3A4 (unknown origin) using midazolam as substrate by UPLC-MS/MS analysis. Format: ADME.
Sequence of Cytochrome P450 3A4 (P08684 whole entry): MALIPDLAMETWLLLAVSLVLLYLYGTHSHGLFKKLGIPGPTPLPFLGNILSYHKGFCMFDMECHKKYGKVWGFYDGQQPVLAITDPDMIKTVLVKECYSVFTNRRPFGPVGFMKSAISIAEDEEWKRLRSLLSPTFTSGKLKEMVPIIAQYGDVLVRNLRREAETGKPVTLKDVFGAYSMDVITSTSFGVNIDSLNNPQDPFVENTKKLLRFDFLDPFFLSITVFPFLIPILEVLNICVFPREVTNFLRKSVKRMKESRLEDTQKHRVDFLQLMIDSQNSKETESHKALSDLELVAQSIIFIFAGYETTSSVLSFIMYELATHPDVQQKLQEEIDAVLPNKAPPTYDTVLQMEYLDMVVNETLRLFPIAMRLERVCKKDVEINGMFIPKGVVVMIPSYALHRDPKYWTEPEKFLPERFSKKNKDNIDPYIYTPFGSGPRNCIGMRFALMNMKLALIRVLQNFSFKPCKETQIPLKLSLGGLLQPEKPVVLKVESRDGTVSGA
Series [2] addresses Voltage-gated inwardly rectifying potassium channel KCNH2 (Homo sapiens, UniProt Q12809). Nature of the series: Inhibition of human ERG.
The test system of the next series is Medulloblastoma cell. Nature of the series: Antiproliferative activity against medulloblastoma cells derived from conditional patched knockout mouse after 48 hrs by [3H]-thymidine incorporation assay. Type of series: functional. The essentials: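 Cells are MERP medulloblastoma cells isolated from Math1-Cre-ER;Ptcfl/fl mouse tumors and cultured in vitro. Compounds were incubated for 48 h before the growth read-out. GI50 is the mean ± SEM of at least two separate experiments, each run in triplicate.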
(In general: Incorporation of labelled thymidine or its analogues reports DNA synthesis.)

Series [3] can be described thus: Kinetic solubility of the compound in PBS at pH 7.4 by UPLC-MS/MS analysis. Type of series: physicochemical. The following applies: read-out: Kinetic_solubility.
Series [4] is described as follows: Intrinsic clearance in human liver microsomes at 1 uM by UPLC-MS/MS analysis. Format: ADME, Microsome. On the technique in general: Liver microsomes are vesicles of endoplasmic reticulum, rich in cytochrome P450 enzymes.
For a further series, the species on record is Mus musculus. The experiment in a line: Antiproliferative activity against mouse ASZ001 cells measured after 48 hrs by MTS/PMS assay. Type of series: functional, cell-based.

≈ marks a conversion by molar mass, not a printed value. Calls of active or inactive are those of the source. The rule behind the calls is not given here.

Sequence of Voltage-gated inwardly rectifying potassium channel KCNH2 (Q12809 whole entry): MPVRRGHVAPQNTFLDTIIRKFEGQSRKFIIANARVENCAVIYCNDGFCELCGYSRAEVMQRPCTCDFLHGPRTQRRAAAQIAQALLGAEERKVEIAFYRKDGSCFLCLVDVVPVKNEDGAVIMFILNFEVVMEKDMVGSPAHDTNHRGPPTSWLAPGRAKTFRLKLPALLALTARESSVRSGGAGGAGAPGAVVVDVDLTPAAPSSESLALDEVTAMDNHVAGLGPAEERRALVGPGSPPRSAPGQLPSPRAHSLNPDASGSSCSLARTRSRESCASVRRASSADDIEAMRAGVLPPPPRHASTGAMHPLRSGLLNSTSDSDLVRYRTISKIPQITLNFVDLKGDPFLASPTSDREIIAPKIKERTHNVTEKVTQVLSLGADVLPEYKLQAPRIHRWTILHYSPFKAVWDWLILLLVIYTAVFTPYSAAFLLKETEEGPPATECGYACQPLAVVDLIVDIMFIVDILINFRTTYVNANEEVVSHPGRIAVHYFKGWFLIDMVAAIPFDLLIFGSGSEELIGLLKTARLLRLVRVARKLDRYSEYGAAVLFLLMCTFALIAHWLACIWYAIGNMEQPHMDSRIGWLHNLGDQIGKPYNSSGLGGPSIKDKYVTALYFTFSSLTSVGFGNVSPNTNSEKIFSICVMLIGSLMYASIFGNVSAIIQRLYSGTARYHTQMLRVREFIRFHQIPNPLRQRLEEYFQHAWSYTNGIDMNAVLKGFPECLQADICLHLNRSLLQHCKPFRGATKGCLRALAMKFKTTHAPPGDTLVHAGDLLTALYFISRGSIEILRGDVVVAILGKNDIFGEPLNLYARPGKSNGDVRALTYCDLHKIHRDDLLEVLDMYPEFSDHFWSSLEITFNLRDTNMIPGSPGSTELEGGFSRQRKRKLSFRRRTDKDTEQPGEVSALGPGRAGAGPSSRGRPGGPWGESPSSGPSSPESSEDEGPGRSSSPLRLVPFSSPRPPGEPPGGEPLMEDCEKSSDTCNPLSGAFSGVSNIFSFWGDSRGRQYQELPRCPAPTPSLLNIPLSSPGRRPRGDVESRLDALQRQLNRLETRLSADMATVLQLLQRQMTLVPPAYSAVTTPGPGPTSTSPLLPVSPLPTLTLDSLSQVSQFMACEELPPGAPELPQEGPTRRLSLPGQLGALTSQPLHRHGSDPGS
Sequence of Protein smoothened (P56726 whole entry): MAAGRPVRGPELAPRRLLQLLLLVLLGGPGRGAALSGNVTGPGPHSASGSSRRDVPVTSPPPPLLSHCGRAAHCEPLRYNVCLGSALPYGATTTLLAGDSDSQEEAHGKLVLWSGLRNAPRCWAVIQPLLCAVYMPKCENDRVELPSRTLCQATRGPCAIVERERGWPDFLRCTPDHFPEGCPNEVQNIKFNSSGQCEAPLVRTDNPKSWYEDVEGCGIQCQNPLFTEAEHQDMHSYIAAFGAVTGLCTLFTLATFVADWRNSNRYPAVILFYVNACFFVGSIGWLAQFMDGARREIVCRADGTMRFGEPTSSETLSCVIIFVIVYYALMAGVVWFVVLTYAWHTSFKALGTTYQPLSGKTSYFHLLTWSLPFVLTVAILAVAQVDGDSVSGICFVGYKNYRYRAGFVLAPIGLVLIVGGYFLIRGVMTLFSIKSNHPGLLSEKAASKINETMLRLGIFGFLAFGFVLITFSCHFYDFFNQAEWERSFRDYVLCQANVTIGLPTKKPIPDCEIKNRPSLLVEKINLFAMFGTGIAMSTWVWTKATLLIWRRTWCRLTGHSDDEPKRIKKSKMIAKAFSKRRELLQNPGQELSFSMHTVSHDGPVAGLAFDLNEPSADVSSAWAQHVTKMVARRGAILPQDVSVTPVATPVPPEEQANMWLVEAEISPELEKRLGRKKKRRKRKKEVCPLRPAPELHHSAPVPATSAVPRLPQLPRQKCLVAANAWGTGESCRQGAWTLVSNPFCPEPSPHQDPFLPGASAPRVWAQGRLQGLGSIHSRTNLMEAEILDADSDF

For `C[C@@]1(c2ccc(Cl)cc2Cl)OC[C@@H](COc2ccc(N3CCN(c4ccc(NC(=O)c5ccccc5)cc4)CC3)cc2)O1`, on Protein smoothened, the IC50 (as a rule, the concentration at which inhibition is half-maximal) is above 10 µM.

Turning to `C[C@]1(c2ccc(Cl)cc2Cl)OC[C@@H](COc2ccc(N3CCN(c4ccc(NC(=O)c5ccc(O)cc5)cc4)CC3)cc2)O1`, at Protein smoothened, the half-inhibitory concentration (IC50) was found to be 3 µM.

For `C[C@@]1(c2ccc(Cl)cc2Cl)OC[C@@H](COc2ccc(N3CCN(c4ccc(N)cc4)CC3)cc2)O1`, at Protein smoothened, the IC50 came to 0.92 µM.

As to `C[C@]1(c2ccc(Cl)cc2Cl)OC[C@@H](COc2ccc(N3CCN(c4ccc(N)cc4)CC3)cc2)O1`, at Protein smoothened, the half-maximal inhibitory concentration (IC50) came out at 0.39 µM.

For `C[C@]1(c2ccc(Cl)cc2Cl)OC[C@@H](COc2ccc(N3CCN(c4ccc(NC(=O)c5ccccc5O)cc4)CC3)cc2)O1`, on Protein smoothened, the half-maximal inhibitory concentration (IC50) was determined as 2.2 µM.

Turning to `C[C@@]1(c2ccc(Cl)cc2Cl)OC[C@@H](COc2ccc(N3CCN(c4ccc(NC(=O)NN)cc4)CC3)cc2)O1`, the t1/2 in series [1] came to 20.1 min. The same compound registered a 50% inhibitory concentration (IC50) on Cytochrome P450 3A4 above 30 µM. Moreover, the “inhibition (INH)” value in series [2] is reported as 2.2%. Further, growth in the series on Medulloblastoma cell was halved (GI50) at 0.5 µM. For the same compound, the solubility kinetic in series [3] was determined as 9.3 nM (≈ 5.32 ng/mL).

On to `C[C@]1(c2ccc(Cl)cc2Cl)OC[C@@H](COc2ccc(N3CCN(c4ccc([N+](=O)[O-])cc4)CC3)cc2)O1`, for which the IC50 at Protein smoothened came out at 0.26 µM.

Turning to `C[C@@]1(c2ccc(Cl)cc2Cl)OC[C@@H](COc2ccc(N3CCN(c4ccc(NC(=O)c5ccc(O)cc5)cc4)CC3)cc2)O1`, the half-maximal inhibitory concentration (IC50) at Protein smoothened was above 10 µM.

In turn, `C[C@@]1(c2ccc(Cl)cc2Cl)OC[C@@H](COc2ccc(N3CCN(c4ccc(NC(=O)c5cccnc5)cc4)CC3)cc2)O1` showed a t1/2 in series [1] of 59.9 min. The compound further had an IC50 on Cytochrome P450 3A4 above 30 µM. Besides, the concentration for 50% growth inhibition (GI50) (commonly the concentration giving 50% growth inhibition) in the series on Medulloblastoma cell is above 10 µM. Moreover, in series [3], the solubility kinetic amounted to 4.2 nM (≈ 2.6 ng/mL).

With `C[C@@]1(c2ccc(Cl)cc2Cl)OC[C@@H](COc2ccc(N3CCN(c4ccc([N+](=O)[O-])cc4)CC3)cc2)O1`, the half-inhibitory concentration (IC50) on Protein smoothened came to 0.31 µM.

As to `CC[C@@H](C)n1ncn(-c2ccc(N3CCN(c4ccc(OC[C@@H]5CO[C@](C)(c6ccc(Cl)cc6Cl)O5)cc4)CC3)cc2)c1=O` (relative stereo), the concentration for half-maximal inhibition (IC50) against Cytochrome P450 3A4 is above 20 µM. In addition, the solubility kinetic in series [3] amounted to 800 nM (≈ 511 ng/mL).

As for `COc1cccc(C(=O)Nc2ccc(N3CCN(c4ccc(OC[C@@H]5CO[C@](C)(c6ccc(Cl)cc6Cl)O5)cc4)CC3)cc2)c1`, the IC50 on Protein smoothened stood at 5.7 µM.

As for `C[C@@]1(c2ccc(Cl)cc2Cl)OC[C@@H](COc2ccc(N3CCN(c4ccc(NC(=O)c5cccc(O)c5)cc4)CC3)cc2)O1`, in series [4], the CLH was below 3 µL/min/mg. Further, in series [1], the t1/2 is listed as above 231 min. Also, at Cytochrome P450 3A4, the half-inhibitory concentration (IC50) is above 30 µM. Besides, the “inhibition (INH)” value in series [2] was determined as 1.2%. The 50% growth inhibitory concentration (GI50) in the series on Medulloblastoma cell stood at 2.8 µM. The solubility kinetic in series [3] amounted to 1.4 nM (≈ 0.888 ng/mL).

Take `C[C@]1(c2ccc(Cl)cc2Cl)OC[C@@H](COc2ccc(N3CCN(c4ccc(NC(=O)c5ccccn5)cc4)CC3)cc2)O1`: the IC50 on Protein smoothened turned out to be 3.9 µM.

Consider `CC[C@@H](C)n1ncn(-c2ccc(N3CCN(c4ccc(OC[C@@H]5CO[C@@](C)(c6ccc(Cl)cc6Cl)O5)cc4)CC3)cc2)c1=O` (relative stereo), for which, on Cytochrome P450 3A4, the IC50 came to 1.02 µM. The solubility kinetic in series [3] amounted to 1560 nM (≈ 996 ng/mL).

In turn, `CC(=O)c1cccc(C(=O)Nc2ccc(N3CCN(c4ccc(OC[C@@H]5CO[C@](C)(c6ccc(Cl)cc6Cl)O5)cc4)CC3)cc2)c1` displayed a t1/2 in series [1] of 11.4 min. The compound further displayed an IC50 on Cytochrome P450 3A4 above 30 µM. In series [2], the “inhibition (INH)” value is given as below 1%. Further, in the series listed under Mus musculus, the result was Active. Also, in series [3], the solubility kinetic was 1.4 nM (≈ 0.925 ng/mL).

The compound `C[C@]1(c2ccc(Cl)cc2Cl)OC[C@@H](COc2ccc(N3CCN(c4ccc(NC(=O)c5cccnc5)cc4)CC3)cc2)O1` gave a t1/2 in series [1] of 8.9 min. Moreover, the IC50 against Cytochrome P450 3A4 is above 20 µM. In series [2], the “inhibition (INH)” value is reported as below 1%. In the series on Medulloblastoma cell, this compound returned a GI50 of 1.1 µM. In series [3], the solubility kinetic was found to be 6.9 nM (≈ 4.27 ng/mL).

Turning to `C[C@@]1(c2ccc(Cl)cc2Cl)OC[C@@H](COc2ccc(N3CCN(c4ccc(NC(=O)c5ccccn5)cc4)CC3)cc2)O1`, the IC50 at Protein smoothened is above 10 µM.

In the case of `C[C@]1(c2ccc(Cl)cc2Cl)OC[C@@H](COc2ccc(N3CCN(c4ccc(NC(=O)c5ccccc5)cc4)CC3)cc2)O1`, the 50% inhibitory concentration (IC50) on Protein smoothened is above 10 µM.

As to `CCC(C)n1ncn(-c2ccc(N3CCN(c4ccc(OCC5COC(Cn6cncn6)(c6ccc(Cl)cc6Cl)O5)cc4)CC3)cc2)c1=O` (configuration not stated) [ITRACONAZOLE], the “inhibition (INH)” value in series [2] is recorded as below 1%.

As for `C[C@]1(c2ccc(Cl)cc2Cl)OC[C@@H](COc2ccc(N3CCN(c4ccc(-n5cn[nH]c5=O)cc4)CC3)cc2)O1`, on Protein smoothened, the IC50 amounted to 0.21 µM.

As for `C[C@]1(c2ccc(Cl)cc2Cl)OC[C@@H](COc2ccc(N3CCN(c4ccc(NC(=O)c5ccsc5)cc4)CC3)cc2)O1`, the IC50 at Protein smoothened was above 10 µM.

As for `C[C@@]1(c2ccc(Cl)cc2Cl)OC[C@@H](COc2ccc(N3CCN(c4ccc(NC(=O)c5ccc6ccccc6c5)cc4)CC3)cc2)O1`, at Protein smoothened, the IC50 is above 10 µM.

For `C[C@]1(c2ccc(Cl)cc2Cl)OC[C@@H](COc2ccc(N3CCN(c4ccc(NC(=O)c5ccoc5)cc4)CC3)cc2)O1`, the half-maximal inhibitory concentration (IC50) on Protein smoothened is above 10 µM.

As for `C[C@@]1(c2ccc(Cl)cc2Cl)OC[C@@H](COc2ccc(N3CCN(c4ccc(NC(=O)c5ccncc5)cc4)CC3)cc2)O1`, the IC50 at Protein smoothened was above 10 µM.

`C[C@]1(c2ccc(Cl)cc2Cl)OC[C@@H](COc2ccc(N3CCN(c4ccc(NC(=O)c5cccc(Cl)c5)cc4)CC3)cc2)O1`: the IC50 at Protein smoothened is above 10 µM.

For `C[C@@]1(c2ccc(Cl)cc2Cl)OC[C@@H](COc2ccc(N3CCN(c4ccc(NC(=O)c5ccccc5O)cc4)CC3)cc2)O1`, at Protein smoothened, the IC50 was above 10 µM.

Turning to `C[C@]1(c2ccc(Cl)cc2Cl)OC[C@@H](COc2ccc(N3CCN(c4ccc(NC(=O)c5ccncc5)cc4)CC3)cc2)O1`, the IC50 at Protein smoothened was above 10 µM.

For `C[C@]1(c2ccc(Cl)cc2Cl)OC[C@@H](COc2ccc(N3CCN(c4ccc(NC(=O)c5ccc6ccccc6c5)cc4)CC3)cc2)O1`, the IC50 at Protein smoothened was above 10 µM.

For the compound `C[C@]1(c2ccc(Cl)cc2Cl)OC[C@@H](COc2ccc(N3CCN(c4ccc(NC(=O)NN)cc4)CC3)cc2)O1`, in series [1], the t1/2 is 11.5 min. The IC50 at Cytochrome P450 3A4 was above 30 µM. The compound also had a concentration for 50% growth inhibition (GI50) in the series with Medulloblastoma cell of 2.8 µM. Besides, the solubility kinetic in series [3] turned out to be 1.4 nM (≈ 0.801 ng/mL).

As for `C[C@@]1(c2ccc(Cl)cc2Cl)OC[C@@H](COc2ccc(N3CCN(c4ccc(-n5cn[nH]c5=O)cc4)CC3)cc2)O1`, on Protein smoothened, the half-inhibitory concentration (IC50) was 0.14 µM.

With `C[C@]1(c2ccc(Cl)cc2Cl)OC[C@@H](COc2ccc(N3CCN(c4ccc(NC(=O)c5cccc(O)c5)cc4)CC3)cc2)O1`, in series [1], the t1/2 is recorded as 19.9 min. Further, at Cytochrome P450 3A4, the IC50 was found to be 11.4 µM. In addition, the “inhibition (INH)” value in series [2] is on record as below 1%. Moreover, the outcome in the series listed under Mus musculus was Active. Further, the 50% growth inhibitory concentration (GI50) in the series on Medulloblastoma cell is 0.35 µM. Further, in series [3], the solubility kinetic stood at 1.6 nM (≈ 1.02 ng/mL).

These data come from ChEMBL document CHEMBL4387707, “Structure-Activity Relationships for Itraconazole-Based Triazolone Analogues as Hedgehog Pathway Inhibitors” (J Med Chem, 2019).
